Values after ≈ are worked out from the molar mass of the structure shown.
Key:
[1] = tested on: MCF7; experiment: Cytotoxicity against human MCF7 cells after 72 hrs by methylene blue assay; format: functional, cell-based; settings: MCF7, 72 h
Procedure, shortened: (§1)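 Cells exposed to compounds for 72 h, then fixed. Protein content quantified by methylene blue staining. IC50 is 50% inhibition of control growth. Means ± SD of three independent experiments.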

[2] = tested on: A549; experiment: Cytotoxicity against human A549 cells after 72 hrs by methylene blue assay; format: functional, cell-based; settings: A549, 72 h; procedure, shortened: as §1
[3] = tested on: HT-1080; experiment: Cytotoxicity against human HT1080 cells after 3 days by MTT assay; format: functional, cell-based; settings: HT-1080, 72 h
Procedure, shortened: (§2)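 Cells (3 × 10^3 BAE or 2 × 10^3 HT1080) in their growth media with serial compound dilutions, 3 days, 37 °C, 5% CO2. MTT added for 4 h, formazan dissolved in 0.04 N HCl–2-propanol, read at 550 nm. Triplicate determinations. IC50 is the concentration giving 50% cell survival. Means ± SD of three independent experiments.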

[4] = target: T1, Tubulin (Sus scrofa) (UniProt P02554+P02550); experiment: Induction of pig brain tubulin polymerization at 10 uM
T1 sequence (P02550 whole entry, looked up): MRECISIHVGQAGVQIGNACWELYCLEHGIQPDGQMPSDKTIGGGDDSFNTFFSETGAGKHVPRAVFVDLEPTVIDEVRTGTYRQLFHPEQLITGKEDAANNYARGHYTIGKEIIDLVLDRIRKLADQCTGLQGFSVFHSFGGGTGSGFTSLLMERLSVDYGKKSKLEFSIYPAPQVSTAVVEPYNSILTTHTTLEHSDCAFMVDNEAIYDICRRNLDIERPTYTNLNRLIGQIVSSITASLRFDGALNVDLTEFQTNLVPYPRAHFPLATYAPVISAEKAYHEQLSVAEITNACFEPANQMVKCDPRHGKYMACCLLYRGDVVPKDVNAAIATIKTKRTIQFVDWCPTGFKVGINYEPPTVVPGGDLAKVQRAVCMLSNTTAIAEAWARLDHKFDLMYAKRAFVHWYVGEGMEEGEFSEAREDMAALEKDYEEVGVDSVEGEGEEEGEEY
T1 sequence (P02554 whole entry, looked up): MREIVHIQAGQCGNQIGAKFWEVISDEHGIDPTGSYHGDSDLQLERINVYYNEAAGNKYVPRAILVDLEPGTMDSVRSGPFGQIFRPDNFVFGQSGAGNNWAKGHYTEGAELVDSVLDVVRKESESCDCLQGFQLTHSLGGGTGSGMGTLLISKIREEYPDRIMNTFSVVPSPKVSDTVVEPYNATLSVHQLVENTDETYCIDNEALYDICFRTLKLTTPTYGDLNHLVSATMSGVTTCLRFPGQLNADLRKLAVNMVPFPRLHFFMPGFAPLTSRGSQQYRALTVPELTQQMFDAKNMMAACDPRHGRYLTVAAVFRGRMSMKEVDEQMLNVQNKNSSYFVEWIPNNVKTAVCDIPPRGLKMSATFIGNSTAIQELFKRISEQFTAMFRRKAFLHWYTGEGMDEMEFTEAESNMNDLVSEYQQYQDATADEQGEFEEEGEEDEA

[5] = Cytotoxicity against mouse betaD10 cells after 96 hrs by MTS assay; format: functional, cell-based
Procedure, shortened: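 βD10 lung tumor cells from c-myc/c-raf double transgenic mice seeded at 10^3 cells/well and left to attach 24 h. Compounds added in medium at various concentrations for 24 or 96 h. MTS/PES reagent then 1 h at 37 °C, absorbance at 490 nm. Quintuplicates, expressed as % of control.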

[6] = Antiangiogenic activity in BAEC assessed as inhibition cell migration after 24 hrs by […] migration assay; format: functional; settings: Bos taurus
Procedure, shortened: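 BAE monolayers grown to confluence, wounded with pipette tips to give one acellular 1 mm-wide lane per well, washed, then given complete medium with or without test compounds. Same wounded areas photographed at 0, 7 and 24 h under microscope.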

[7] = Antiangiogenic activity in BAEC assessed as inhibition of tube formation after 7 hrs by cell differentiation assay; format: functional; settings: Bos taurus
Procedure, shortened: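 BAE cells (5 × 10^4) in DMEM plated on polymerized Matrigel (about 10.5 mg/mL), compounds added at different amounts, 37 °C, 5% CO2, 7 h. Cord/tube formation photographed at 200×. Each concentration tested in duplicate, scored by two observers.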

[8] = target: T1, Tubulin (Sus scrofa); experiment: Induction of pig brain tubulin polymerization at 5 uM
[9] = Cytotoxicity against BAEC; settings: Bos taurus; procedure, shortened: as §2

| SMILES | % tubulin polymerization [4] [%] | MIC [6] [µM] | MIC [7] [µM] | % tubulin polymerization [8] [%] | IC50 [1] [nM] | IC50 [2] [nM] | IC50 [3] [nM] | IC50 [5] [nM] | IC50 [9] [nM] |
| --- | --- | --- | --- | --- | --- | --- | --- | --- | --- |
| C/C(=C\c1csc(C)n1)[C@@H]1C[C@@H]2O[C@@H]2CCC[C@H](C)[C@H](O)[C@@H](C)C(=O)C(C)(C)[C@@H](O)CC(=O)O1 [EPOTHILONE A] | 99.8 | 0.005 (≈ 0.00247 µg/mL) | 0.005 (≈ 0.00247 µg/mL) | 92.2 | 2.5 | 2.6 | 1.3 | 70 | 0.7 |
| C/C(=C\c1csc(C)n1)[C@@H]1C[C@@H]2O[C@@H]2CCC[C@H](C)[C@H](OC(=O)CCCCCCC(=O)O[C@H]2[C@@H](C)CCC[C@H]3O[C@H]3C[C@@H](/C(C)=C/c3csc(C)n3)OC(=O)C[C@H](O)C(C)(C)C(=O)[C@@H]2C)[C@@H](C)C(=O)C(C)(C)[C@@H](O)CC(=O)O1 | 0.3 | 0.1 (≈ 0.113 µg/mL) | 0.1 (≈ 0.113 µg/mL) | 0.7 | 321 | 316 | 17 | 2500 | 20 |
| C/C(=C\c1csc(C)n1)[C@@H]1C[C@@H]2O[C@@H]2CCC[C@H](C)[C@H](OC(=O)CCCCCCCCC(=O)O[C@H]2[C@@H](C)CCC[C@H]3O[C@H]3C[C@@H](/C(C)=C/c3csc(C)n3)OC(=O)C[C@H](O)C(C)(C)C(=O)[C@@H]2C)[C@@H](C)C(=O)C(C)(C)[C@@H](O)CC(=O)O1 | 0.6 | 0.1 (≈ 0.115 µg/mL) | 0.05 (≈ 0.0577 µg/mL) | 0.1 | 1030 | 956 | 13 | 5020 | 39 |

More lines, main results first:

| % tubulin polymerization [4] [%] | MIC [6] [µM] | MIC [7] [µM] | % tubulin polymerization [8] [%] | SMILES | IC50 [1] [nM] | IC50 [2] [nM] | IC50 [3] [nM] | IC50 [5] [nM] | IC50 [9] [nM] |
| --- | --- | --- | --- | --- | --- | --- | --- | --- | --- |
| 1 | 0.05 (≈ 0.0567 µg/mL) | 0.1 (≈ 0.113 µg/mL) | 0.3 | C/C(=C\c1csc(C)n1)[C@@H]1C[C@@H]2O[C@@H]2CCC[C@H](C)[C@H](OC(=O)CSSCC(=O)O[C@H]2[C@@H](C)CCC[C@H]3O[C@H]3C[C@@H](/C(C)=C/c3csc(C)n3)OC(=O)C[C@H](O)C(C)(C)C(=O)[C@@H]2C)[C@@H](C)C(=O)C(C)(C)[C@@H](O)CC(=O)O1 | 357 | 319 | 290 | 1000 | 29 |
| 0.7 | 0.1 (≈ 0.11 µg/mL) | 0.1 (≈ 0.11 µg/mL) | 0.2 | C/C(=C\c1csc(C)n1)[C@@H]1C[C@@H]2O[C@@H]2CCC[C@H](C)[C@H](OC(=O)CCCCC(=O)O[C@H]2[C@@H](C)CCC[C@H]3O[C@H]3C[C@@H](/C(C)=C/c3csc(C)n3)OC(=O)C[C@H](O)C(C)(C)C(=O)[C@@H]2C)[C@@H](C)C(=O)C(C)(C)[C@@H](O)CC(=O)O1 | 412 | 405 | 69 | 70500 | 40 |
| 0.2 | 0.1 (≈ 0.116 µg/mL) | 0.05 (≈ 0.0581 µg/mL) | 0 | C/C(=C\c1csc(C)n1)[C@@H]1C[C@@H]2O[C@@H]2CCC[C@H](C)[C@H](OC(=O)CCSSCCC(=O)O[C@H]2[C@@H](C)CCC[C@H]3O[C@H]3C[C@@H](/C(C)=C/c3csc(C)n3)OC(=O)C[C@H](O)C(C)(C)C(=O)[C@@H]2C)[C@@H](C)C(=O)C(C)(C)[C@@H](O)CC(=O)O1 | 379 | 367 | 43 | 3.3 | 111 |
| 0.2 | 0.1 (≈ 0.119 µg/mL) | 0.1 (≈ 0.119 µg/mL) | 0.5 | C/C(=C\c1csc(C)n1)[C@@H]1C[C@@H]2O[C@@H]2CCC[C@H](C)[C@H](OC(=O)CCCSSCCCC(=O)O[C@H]2[C@@H](C)CCC[C@H]3O[C@H]3C[C@@H](/C(C)=C/c3csc(C)n3)OC(=O)C[C@H](O)C(C)(C)C(=O)[C@@H]2C)[C@@H](C)C(=O)C(C)(C)[C@@H](O)CC(=O)O1 | 432 | 383 | 71 | 2000 | 133 |
